Values belong to the compound of their own block, whether it stands above or below them.
Legend:
[1] = test system: PC-3; test: Cytotoxicity against human PC3 cells assessed as cell viability by tryptan blue staining method; assay type: functional, cell-based
In short: (§1)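 Human cancer lines PC-3 (prostate), A549 (lung) and MCF-7 (breast) were treated with compound. Viability was assessed by Trypan blue staining, and EC50 is reported in µM.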

[2] = test system: A549; test: Cytotoxicity against human A549 cells assessed as cell viability by tryptan blue staining method; assay type: functional, cell-based; in short: as §1
[3] = test system: MCF7; test: Cytotoxicity against human MCF7 cells assessed as cell viability by tryptan blue staining method; assay type: functional, cell-based; in short: as §1
[4] = Cytotoxicity against human Fb cells assessed as cell viability by tryptan blue staining method; assay type: cell-based
In short: (§2)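 Human normal cell lines were treated with compound: Fb (skin), Hc (liver), MPC-5 (lung) and IE (colon). Viability was assessed by Trypan blue staining, and EC50 is reported in µM.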

[5] = Cytotoxicity against human Hc cells assessed as cell viability by tryptan blue staining method; assay type: cell-based; in short: as §2
[6] = Cytotoxicity against human MPC5 cells assessed as cell viability by tryptan blue staining method; assay type: cell-based; conditions: MPC-5; in short: as §2
[7] = Cytotoxicity against human IE cells assessed as cell viability by tryptan blue staining method; assay type: cell-based; in short: as §2
[8] = test system: Human gammaherpesvirus 4; test: Inhibition of TPA-induced EBV-EA activation in Raji cells at 1000 mol ratio/TPA relative to control; assay type: functional
In short: (§3)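 TPA-induced EBV-EA activation in Raji cells, with TPA at 32 pmol and test agent at 1000, 500, 100 and 10 mol ratio/TPA. EA-positive cells are expressed relative to the positive control (TPA alone, 100%). An IC50 in µM is derived from the dose series. Curcumin served as the positive control substance.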

[9] = test system: Human gammaherpesvirus 4; test: Inhibition of TPA-induced EBV-EA activation in Raji cells at 500 mol ratio/TPA relative to control; assay type: functional; in short: as §3
[10] = test system: Human gammaherpesvirus 4; test: Inhibition of TPA-induced EBV-EA activation in Raji cells at 100 mol ratio/TPA relative to control; assay type: functional; in short: as §3
[11] = test system: Human gammaherpesvirus 4; test: Inhibition of TPA-induced EBV-EA activation in Raji cells at 10 mol ratio/TPA relative to control; assay type: functional; in short: as §3
[12] = test system: Human gammaherpesvirus 4; test: Inhibition of TPA-induced EBV-EA activation in Raji cells; assay type: functional, organism-based; conditions: human gammaherpesvirus 4, Raji; in short: as §3
[13] = test system: Raji; test: Cell viability in Raji cells at 1000 mol ratio/TPA by tryptan blue staining relative to control; assay type: functional, Homo sapiens
In short: (§4)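 Raji cells co-treated with test agent and 32 pmol TPA in the EBV-EA activation assay. Doses were 10, 100, 500 or 1000 mol ratio relative to TPA. Viability was scored by Trypan blue staining and given as percent of Raji cells viable.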

[14] = test system: Raji; test: Cell viability in Raji cells at 500 mol ratio/TPA by tryptan blue staining relative to control; assay type: functional, Homo sapiens; in short: as §4
[15] = test system: Raji; test: Cell viability in Raji cells at 100 mol ratio/TPA by tryptan blue staining relative to control; assay type: functional, Homo sapiens; in short: as §4
[16] = test system: Raji; test: Cell viability in Raji cells at 10 mol ratio/TPA by tryptan blue staining relative to control; assay type: functional, Homo sapiens; in short: as §4

SMILES: CO[C@@]12[C@H](COC(N)=O)C3=C(C(=O)C(C)=C(N)C3=O)N1C[C@@H]1N[C@@H]12 [MITOMYCIN]
EC50 [1]: 0.14 µM
EC50 [2]: 0.43 µM
EC50 [3]: 0.96 µM
EC50 [4]: 0.93 µM
EC50 [5]: 1.46 µM
EC50 [6]: 2.1 µM
EC50 [7]: 1.46 µM

SMILES: C[C@@H](O)c1cc2c(o1)C(=O)c1cccc(O)c1C2=O
EC50 [1]: 0.93 µM
EC50 [2]: 3 µM
EC50 [3]: 9.3 µM
EC50 [4]: 39.7 µM
EC50 [5]: 29.8 µM
EC50 [6]: 65.9 µM
EC50 [7]: 39.7 µM
EBV-EA positive cells % [8]: 0%
EBV-EA positive cells % [9]: 9.7%
EBV-EA positive cells % [10]: 24.7%
EBV-EA positive cells % [11]: 59.4%
IC50 [12]: 38.9 µM
Activity [13]: 70%
Activity [14]: >80%
Activity [15]: >80%
Activity [16]: >80%

SMILES: CC(C)=CCC1=C(O)C(=O)c2ccccc2C1=O [LAPACHOL]
EBV-EA positive cells % [8]: 8.9%
EBV-EA positive cells % [9]: 32.8%
EBV-EA positive cells % [10]: 65.2%
EBV-EA positive cells % [11]: 86.6%
IC50 [12]: 311 µM
Activity [13]: 50%
Activity [14]: 60%
Activity [15]: >80%
Activity [16]: >80%

More lines, main results first:

IC50 [12]: 210 µM
SMILES: CC1(C)CCC2=C(O1)c1ccccc1C(=O)C2=O [LAPACHONE]
EBV-EA positive cells % [8]: 4.7%
EBV-EA positive cells % [9]: 21.7%
EBV-EA positive cells % [10]: 50.4%
EBV-EA positive cells % [11]: 73.1%
Activity [13]: 50%
Activity [14]: >80%
Activity [15]: >80%
Activity [16]: >80%

IC50 [12]: 33.2 µM
SMILES: C[C@H](O)c1cc2c(o1)C(=O)c1cccc(O)c1C2=O
EC50 [1]: 0.14 µM
EC50 [2]: 0.96 µM
EC50 [3]: 3.5 µM
EC50 [4]: 11.1 µM
EC50 [5]: 11.1 µM
EC50 [6]: 29.7 µM
EC50 [7]: 54.5 µM
EBV-EA positive cells % [8]: 0%
EBV-EA positive cells % [9]: 4.4%
EBV-EA positive cells % [10]: 16.9%
EBV-EA positive cells % [11]: 50%
Activity [13]: 60%
Activity [14]: 60%
Activity [15]: >80%
Activity [16]: >80%

IC50 [12]: 345 µM
SMILES: COc1cc(/C=C/C(=O)CC(=O)/C=C/c2ccc(O)c(OC)c2)ccc1O [CURCUMIN]

IC50 [12]: 34.9 µM
SMILES: CC(O)c1cc2c(o1)C(=O)c1cccc(O)c1C2=O (centres undefined)
EC50 [1]: 0.56 µM
EC50 [2]: 3.24 µM
EC50 [3]: 8.5 µM
EC50 [4]: 45.4 µM
EC50 [5]: 89.3 µM
EC50 [6]: 89.3 µM
EC50 [7]: 158 µM
EBV-EA positive cells % [8]: 0%
EBV-EA positive cells % [9]: 6.2%
EBV-EA positive cells % [10]: 20.7%
EBV-EA positive cells % [11]: 52.9%
Activity [13]: 60%
Activity [14]: 70%
Activity [15]: >80%
Activity [16]: >80%
